Reference: ChEMBL document CHEMBL3994624, “Antimalarial Pyrido[1,2-a]benzimidazoles: Lead Optimization, Parasite Life Cycle Stage Profile, Mechanistic Evaluation, Killing Kinetics, and in Vivo Oral Efficacy in a Mouse Model” (J Med Chem, 2017)
pIC50: −log10 of the molar value. ≈ marks a conversion by molar mass, not a printed value. Calls of active or inactive are those of the source. The calls are words filed in the database; no cut-off is given here.

Key:
[1] = Selectivity index, ratio of IC50 for CHO cells to IC50 for chloroquine-sensitive Plasmodium falciparum NF54; assay type: toxicity; conditions: hamster, read-out: Ratio IC50
Procedure, shortened: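 Selectivity index = IC50 CHO / IC50 PfNF54.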

[2] = Metabolic stability in Balb/c mouse liver microsomes assessed as compound remaining at 1 uM in presence of NADPH after 30 mins by LC-MS/MS analysis; assay type: ADME, microsome; conditions: read-out: Stability
Procedure, shortened: (§1)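 Mouse and human liver microsomes; % compound remaining after 30 min.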

Plasmodium falciparum [3] = experiment: Ratio of IC50 for chloroquine-sensitive Plasmodium falciparum NF54 after 24 hrs to IC50 for chloroquine-sensitive Plasmodium falciparum NF54 after 72 hrs; assay type: functional
[4] = Kinetic solubility of the compound in FaSSIF at pH 6.5 after 2 hrs by shake flask method; assay type: physicochemical; conditions: read-out: Kinetic_solubility
CHO = experiment: Cytotoxicity against CHO cells after by MTT assay; assay type: cell-based; conditions: Cricetulus griseus
Plasmodium falciparum [5] = experiment: Anti-plasmodial activity against multidrug resistant Plasmodium falciparum K1 by [3H]-hypoxanthine incorporation assay; assay type: functional
Procedure, shortened: (§2)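 P. falciparum asexual blood-stage growth inhibition by [3H]hypoxanthine incorporation; chloroquine and artesunate run as reference drugs in every experiment; IC50 given as mean of ≥2 independent experiments.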

Plasmodium falciparum [6] = experiment: Anti-plasmodial activity against chloroquine-sensitive Plasmodium falciparum NF54 by [3H]-hypoxanthine incorporation assay; assay type: functional; procedure, shortened: as §2
Plasmodium falciparum [7] = experiment: Ratio of IC50 for chloroquine-sensitive Plasmodium falciparum NF54 early 2/3 stage gametocytes to IC50 for chloroquine-sensitive Plasmodium falciparum NF54 late 4/5 stage gametocytes; assay type: functional
Procedure, shortened: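 Early (stage II/III) and late (stage IV/V) gametocytes tested in parallel luciferase reporter assays; stage preference = EG IC50/LG IC50.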

[8] = Metabolic stability in human liver microsomes assessed as compound remaining at 1 uM in presence of NADPH after 30 mins by LC-MS/MS analysis; assay type: ADME, microsome; conditions: read-out: Stability; procedure, shortened: as §1
Plasmodium falciparum [9] = experiment: Anti-plasmodial activity against chloroquine-sensitive Plasmodium falciparum NF54 late 4/5 stage gametocytes assessed as reduction in ATP levels after 24 hrs by BacTiter-Glo reagent based bioluminescence assay; assay type: functional; conditions: NF54, 24 h
Huh-7 = experiment: Cytotoxicity against human HuH7 cells at 1 to 10 uM after 48 hrs by Alamarblue assay; assay type: cell-based; conditions: huh-7, 48 h
Ferriprotoporphyrin IX [10] = experiment: Inhibition of beta hematin formation in water/NP40/DMSO solution after 5 hrs
Plasmodium falciparum [11] = experiment: Anti-plasmodial activity against chloroquine-sensitive Plasmodium falciparum NF54 late 4/5 stage gametocytes after 48 hrs by luciferin-luciferase reaction based bioluminescence assay; assay type: functional; conditions: NF54, 48 h
Plasmodium berghei [12] = experiment: Antimalarial activity against GFP-fused Plasmodium berghei ANKA liver stage infected in HuH7 cells pretreated for 1 hr followed by parasite infection at 1 uM after 48 hrs by luciferase reporter gene assay; assay type: functional, cell-based
Plasmodium berghei [13] = experiment: Antimalarial activity against GFP-fused Plasmodium berghei ANKA liver stage infected in HuH7 cells pretreated for 1 hr followed by parasite infection after 48 hrs by luciferase reporter gene assay; assay type: functional, cell-based; conditions: Huh-7
Plasmodium berghei [14] = experiment: Antimalarial activity against GFP-fused Plasmodium berghei ANKA infected in mouse assessed as protection against parasitemia at 50 mg/kg, po administered once daily for 4 days measured 30 days post infection by light microscopy; assay type: functional, organism-based
Procedure, shortened: (§3)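 P. berghei-infected mice, 3 per group. Compound formulated in 90/10 Tween80/ethanol (v/v), diluted 10-fold with water, given orally once daily at 4, 24, 48 and 72 h post-infection. Outcomes: % parasitemia reduction versus untreated control, mean survival days, and cured/infected. Mice with <40% reduction euthanized on day 4.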

Plasmodium berghei [15] = experiment: Antimalarial activity against GFP-fused Plasmodium berghei ANKA infected in mouse assessed as reduction in parasitemia at 50 mg/kg, po administered once daily for 4 days by flow cytometry relative to control; assay type: functional; set-up: scale not given: the % may be the effect or the level left; procedure, shortened: as §3
Plasmodium berghei [16] = experiment: Antimalarial activity against GFP-fused Plasmodium berghei ANKA infected in mouse assessed as mouse mean survival days at 50 mg/kg, po administered once daily for 4 days; assay type: functional
Procedure, shortened: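 P. berghei-infected mice (n=3 per dose) dosed orally once daily on 4 consecutive days at 4, 24, 48 and 72 h after infection; compound in 90/10 Tween80/ethanol (v/v) diluted 10-fold with water. Read-outs were % parasitemia reduction, mean survival time in days and cure; mice with <40% parasitemia reduction euthanized on day 4.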

Ferriprotoporphyrin IX [17] = experiment: Inhibition of beta hematin formation in ring stage of chloroquine-sensitive Plasmodium falciparum NF54 assessed as increase in free heme level after 36 hrs by UV-vis spectra analysis
Procedure, shortened: (§4)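 Synchronized ring-stage parasites treated with increasing drug concentrations, then cellular fractionation. Free haem and haemozoin quantified as iron (fg/cell) and compared with untreated control; significance by p-values; parasite survival overlaid.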

Ferriprotoporphyrin IX [18] = experiment: Inhibition of beta hematin formation in ring stage of chloroquine-sensitive Plasmodium falciparum NF54 assessed as decrease in haemozoin level after 36 hrs by UV-vis spectra analysis; procedure, shortened: as §4

Row | Structure (SMILES) | selectivity ratio [1] | remaining at 0.5 h, 1 µM [2] | Ratio IC50 (Plasmodium falciparum [3]) | solubility kinetic at 2 h [4] | pIC50 (CHO) | pIC50 (Plasmodium falciparum [5]) | pIC50 (Plasmodium falciparum [6]) | Ratio IC50 (Plasmodium falciparum [7]) | remaining at 0.5 h, 1 µM [8] | pIC50 (Plasmodium falciparum [9]) | Activity (Huh-7) | pIC50 (Ferriprotoporphyrin IX [10]) | pIC50 (Plasmodium falciparum [11]) | Activity (Plasmodium berghei [12]) | pIC50 (Plasmodium berghei [13]) | Activity (Plasmodium berghei [14]) | Activity (Plasmodium berghei [15]) | MSD (Plasmodium berghei [16]) | inhibition (Ferriprotoporphyrin IX [17]) | inhibition (Ferriprotoporphyrin IX [18])
1 | N#Cc1c(-c2ccc(C(F)(F)F)cc2)cc(NCCN2CCC(O)C2)n2c1nc1ccccc12 (centres undefined) | 153 | 51% | 18 | < 5 µM | 5.21 | 7.52 | 7.40 | – | – | – | – | – | – | – | – | – | – | – | – | –
2 | CCN(CC)CCCC(C)Nc1cc(-c2ccc(C(F)(F)F)cc2)c(C#N)c2nc3ccccc3n12 (centres undefined) | 4 | 32% | <1.5 | 85 µM (≈ 42 µg/mL) | 5.54 | 6.40 | 6.16 | 0.7 | 53% | 5.52 | Non-Toxic | – | – | – | – | – | – | – | – | –
3 | N#Cc1c(-c2ccc(C(F)(F)F)cc2)cc(NCCn2ccnc2)n2c1nc1ccccc12 | 27 | – | 1.5 - 2 | – | 4.98 | 6.10 | 6.41 | 1.1 | – | 5.99 | Non-Toxic | > 4.35 | – | – | – | – | – | – | – | –
4 | CCNCCNc1cc(-c2ccc(C(F)(F)F)cc2)c(C#N)c2nc3cc(Cl)ccc3n12 | 362 | 75% | 1.5 - 2 | – | 5.06 | 7.52 | 7.52 | 1.1 | 87% | – | Non-Toxic | > 4.35 | 6.09 | – | – | – | – | – | – | –
5 | CCNCCNc1c(C)c(-c2ccc(C(F)(F)F)cc2)c(C#N)c2nc3ccccc3n12 | – | 80% | – | < 5 µM | – | – | 5.89 | 0.8 | 85% | 5.59 | Non-Toxic | – | – | Active | 5.55 | – | – | – | – | –
6 | CCNCCNc1cc(-c2ccc(C(F)(F)F)cc2)c(C#N)c2nc3cccc(Cl)c3n12 | 5 | 93% | – | 10 µM (≈ 4.58 µg/mL) | 5.79 | 6.59 | 6.85 | – | 89% | – | – | – | – | – | – | inactive | 85% | 7 days | – | –
7 | COc1cc(NC(C)CCCN)c2ncccc2c1 (centres undefined) [PRIMAQUINE] | – | – | – | – | – | – | – | – | – | – | – | – | – | – | 5.07 | – | – | – | – | –
8 | CCNCCNc1cc(-c2ccc(F)cc2)c(C#N)c2nc3ccccc3n12 | 35 | – | – | – | 4.94 | 6.27 | 6.48 | 2.1 | – | 5.75 | Non-Toxic | – | – | – | – | – | – | – | – | –
9 | CCNCCNc1cc(C2CCCC2)c(C#N)c2nc3ccccc3n12 | 5 | – | – | – | 5.42 | 6.09 | 6.08 | 1.7 | – | 6.17 | Non-Toxic | – | – | – | – | – | – | – | – | –
10 | CCNCCNc1cc(-c2ccc(Cl)c(Cl)c2)c(C#N)c2nc3ccccc3n12 | 14 | 65% | – | – | 5.81 | 6.92 | 6.96 | 1.2 | 60% | 6.23 | Non-Toxic | > 4.35 | – | – | – | – | – | – | Dose-dependent effect | Dose-dependent effect
11 | CCNCCNc1cc(C2CCCCC2)c(C#N)c2nc3ccccc3n12 | 7 | 42% | – | 10 µM (≈ 3.61 µg/mL) | 5.50 | 6.17 | 6.33 | 3.3 | – | 6.34 | Non-Toxic | – | – | – | – | – | – | – | – | –
12 | CCc1nc(N)nc(N)c1-c1ccc(Cl)cc1 [PYRIMETHAMINE] | – | – | 6 | – | – | – | – | – | – | – | – | – | – | – | – | – | – | – | – | –
13 | CCNCCNc1cc(-c2ccc(Cl)cc2)c(C#N)c2nc3ccccc3n12 | 15 | – | – | – | 5.02 | 6.37 | 6.18 | 1.5 | – | 6.16 | Non-Toxic | – | – | – | – | – | – | – | – | –
14 | CN1CCC(Nc2cc(-c3ccc(C(F)(F)F)cc3)c(C#N)c3nc4ccccc4n23)CC1 | 14 | 63% | <1.5 | < 5 µM | 5.22 | 6.00 | 6.36 | – | 75% | – | – | – | – | – | – | – | – | – | – | –
15 | CCNCCNc1cc(-c2ccc(C(F)(F)F)cc2)c(C#N)c2nc3ccccc3n12 | 13 | 97% | <1.5 | < 5 µM | 5.81 | – | – | 2.4 | 84% | – | Non-Toxic | > 4.35 | 6.21 | – | – | – | – | – | – | –
16 | O=C1C(O)=C([C@H]2CC[C@H](c3ccc(Cl)cc3)CC2)C(=O)c2ccccc21 [ATOVAQUONE] | – | – | – | – | – | – | – | – | – | – | – | – | – | – | 9.00 | – | – | – | – | –
17 | CCNCCNc1cc(-c2cccc(F)c2)c(C#N)c2nc3ccccc3n12 | 13 | 100% | <1.5 | 25 µM (≈ 9.34 µg/mL) | 5.29 | 6.00 | 6.42 | 1.2 | 89% | 5.44 | Non-Toxic | – | – | – | – | – | 61% | 24 days | – | –
18 | N#Cc1c(-c2ccc(C(F)(F)F)cc2)cc(NC2CCNCC2)n2c1nc1ccccc12 | 46 | 65% | – | – | 4.78 | 6.09 | 6.44 | 1.6 | 99% | 5.94 | Non-Toxic | – | – | Active | 5.48 | – | – | – | – | –
